Compound activity deposited in PubChem by The Scripps Research Institute Molecular Screening Center.
In the library only some 3.9% were active in any assay of this set; here they are far more common.
OX1R antag-1 – OX1R (HCRTR1) antagonists, primary screen, fluorescence, CHO/OX1R cells, Fluo-8 calcium, orexin A; Orexin/Hypocretin receptor type 1 (Homo sapiens), O43613; Fluo-8 calcium fluorescence; inhibition, % at 5 µM; 330,000 compounds, 0.43% hits;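 active = inhibition above its plate's threshold, mean inhibition of all tested compounds on the plate plus 3 SD, cut at about 37% in these data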
Target sequence (O43613 whole entry, looked up): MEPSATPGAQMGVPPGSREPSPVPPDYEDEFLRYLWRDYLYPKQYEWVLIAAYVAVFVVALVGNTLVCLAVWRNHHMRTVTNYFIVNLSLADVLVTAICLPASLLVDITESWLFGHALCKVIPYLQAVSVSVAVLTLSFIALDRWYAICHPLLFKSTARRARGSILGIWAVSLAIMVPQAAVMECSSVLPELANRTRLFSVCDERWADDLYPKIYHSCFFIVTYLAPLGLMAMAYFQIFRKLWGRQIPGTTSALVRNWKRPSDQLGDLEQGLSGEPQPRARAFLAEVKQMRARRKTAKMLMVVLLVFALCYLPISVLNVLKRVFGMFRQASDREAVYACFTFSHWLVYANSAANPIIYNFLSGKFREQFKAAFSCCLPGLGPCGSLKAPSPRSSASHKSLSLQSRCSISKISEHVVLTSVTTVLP
TAAR1 agonist – human TAAR1 agonists, primary screen, Fluo-8 calcium fluorescence, CHO RD-HGA16 cells. Trace amine-associated receptor 1 (Homo sapiens), Q96RJ0. vehicle wells 0%, saturating PEA agonist 100%. activation, % at 3 µM. 360,000 compounds, 0.99% hits. AID 624467, 2012;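 active = activation above the mean activation of all test compounds in the run plus 3 SD, cut at about 38% in these data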
Target sequence (Q96RJ0 whole entry, looked up): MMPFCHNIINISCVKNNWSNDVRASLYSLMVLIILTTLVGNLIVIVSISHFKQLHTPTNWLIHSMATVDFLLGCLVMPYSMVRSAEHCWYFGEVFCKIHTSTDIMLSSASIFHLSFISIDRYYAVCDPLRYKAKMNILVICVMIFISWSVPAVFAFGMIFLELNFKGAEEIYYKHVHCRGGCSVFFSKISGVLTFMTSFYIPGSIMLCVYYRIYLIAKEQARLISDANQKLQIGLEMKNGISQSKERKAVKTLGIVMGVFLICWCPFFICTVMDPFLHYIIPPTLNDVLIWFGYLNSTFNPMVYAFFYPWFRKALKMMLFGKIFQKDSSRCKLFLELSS
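Benchmarks: low control DMSO, high control PEA (EC100); System: CHO RD-HGA16 cells carrying human TAAR1 plus Gα16; Detection: Fluo-8 fluorescence, 5 s baseline then 140 s kinetic read; Schedule: 17-24 h plating, Fluo-8 75 min 37 °C, 30 min RT; Read-out basis: % activation from peak over basal fluorescence ratio, DMSO-to-PEA scaled.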
CHO parental Ca – ATP-evoked calcium signal inhibitors, parental CHO, primary screen, counter-screen for OX1R antagonist project, cell-based, fluorescence, Fluo-8 calcium dye; 330,000 compounds, 0.63% hits; parental CHO-K1, ATP-induced calcium, Fluo-8 fluorescence; AID 463079, 2010; inhibition, % at 5.6 µM;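 active = inhibition above that plate's mean sample inhibition plus 3 SD, cut at about 26% in these data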
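Measured by: calcium-sensitive Fluo-8 fluorescence / Test system: CHO parental line / Controls: ATP-challenged DMSO wells low, unchallenged DMSO wells high / Measure: % inhibition / Compound: single nominal dose of 5.6 µM per compound / Replicates: single well per compound, no replicates / Reagent: ATP as calcium-mobilizing challenge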
OX1R antag-2 – antagonists of human orexin 1 receptor (OX1R) | OX1R-expressing cells, FRET antagonist read-out | inhibition, % at 6.6 µM | 330,000 compounds, 1.8% hits; in the data active = inhibition mostly above about 38%, no sharp cut-off; inactive = mostly below about 40%
TAAR1 antagonist – human TAAR1 antagonists, primary screen, Fluo-8 calcium fluorescence, CHO RD-HGA16 cells | 360,000 compounds, 1.5% hits | antagonist | inhibition, % at 3 µM | Trace amine-associated receptor 1 (Homo sapiens), Q96RJ0;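 active = inhibition above a per-plate cutoff, the mean inhibition of test compounds on that plate plus 3 SD, cut at about 49% in these data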
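Material: RD-HGA16 CHO cells with stable hTAAR1 and Gα16; Dosing: single nominal final test compound concentration of 3 µM; Schedule: seeding 17-24 h prior, 75-min 37 °C, 30-min RT dye loading; Detection: kinetic Fluo-8 calcium fluorescence measurement; Measure: % inhibition from peak post-agonist over basal fluorescence ratio; Benchmarks: vehicle and agonist controls.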
Each line names hits and unclear results; the compound was inactive in the other large screens.

CC1CCN(S(=O)(=O)N2CCC(C(=O)NC(C)c3ccccc3)CC2)CC1 (centres undefined)	none (no result: OX1R antag-1, CHO parental Ca, OX1R antag-2)
O=[N+]([O-])c1ccc(-c2csc(COc3ccccc3)n2)cc1	none (no result: OX1R antag-1, CHO parental Ca, OX1R antag-2)
Cc1ccc(Cn2nnc(C(=O)Nc3cc(C)ccc3C)c2N)cc1	TAAR1 agonist 48
COc1ccc(-c2cc(C(=O)N3CCCC(C(F)(F)F)C3)c3ccccc3n2)cc1OC (centres undefined)	TAAR1 antagonist 50.4
COc1ccc(OC)c(-n2c(Cn3c(-c4ccccn4)nc4ccccc43)n[nH]c2=S)c1	OX1R antag-2 58.9
Cc1c(C(=O)NCc2ccc(C(C)C)cc2)sc(=O)n1Cc1ccc(S(=O)(=O)N(C)C)cc1	none (no result: OX1R antag-1, CHO parental Ca, OX1R antag-2)
COc1ccc(/C(O)=C2\C(=O)C(=O)N(CCN3CCOCC3)C2c2ccccc2OC)cc1 (centres undefined)	none (no result: OX1R antag-1, CHO parental Ca, OX1R antag-2)
Cc1cccc(C(=O)N(CC(=O)Nc2sc(C)c(C)c2C(N)=O)C2CCCC2)c1	none
COc1ccc(C2CC(=O)C(c3ccc(C)cc3)=CN2Cc2ccccc2)cc1 (centres undefined)	none (no result: OX1R antag-1, CHO parental Ca, OX1R antag-2)
CCOC(=O)C1CCCN(C(=O)c2cnn3c(C(F)(F)F)cc(-c4ccccc4)nc23)C1 (centres undefined)	none
COc1cccc(/C=N/NC(=O)C(=O)NCc2ccco2)c1O	OX1R antag-2 41.1
COC(=O)Nc1sc2c(c1C(=O)NCc1ccco1)CCC2	none
O=C(Nc1ccc(C(F)(F)F)cc1)C1CCCN1S(=O)(=O)c1cccc2cccnc12 (centres undefined)	OX1R antag-2 35.8
O=C(CN1C(=O)NC2(CCCc3ccccc32)C1=O)Nc1cc(F)ccc1F (centres undefined)	none
COC(=O)c1ccc(Cn2c(C)c(C(=O)Nc3cccc(Oc4ccccc4)c3)sc2=O)o1	TAAR1 antagonist 49 (no result: OX1R antag-1, CHO parental Ca, OX1R antag-2)
O=S(=O)(NC1CCCCC1)c1cccc2nsnc12	none
CC(=O)Nc1ccc(Nc2nc(-c3cc4ccccc4oc3=O)cs2)cc1	TAAR1 antagonist 55 (no result: OX1R antag-1, CHO parental Ca, OX1R antag-2)
CCOc1ccc(C(=O)N/N=C/c2cccc3cccnc23)cc1	OX1R antag-2 74.2
CCCCNC(=O)C1CCCN1S(=O)(=O)c1cccc2nsnc12 (centres undefined)	none
O=C(Nc1ccccc1C(=O)NCc1cccnc1)c1ccccc1F	none
O=C1O[C@@H](c2ccccc2)C[C@@H](O)C(=O)CCc2ccccc21	none (no result: OX1R antag-1, CHO parental Ca, OX1R antag-2)
COc1cc2sc3cc(NCc4ccc5c(c4)OCO5)ccc3c(=O)c2cc1OC	OX1R antag-2 50
COc1ccc(Cn2c(N)c(C#N)c3nc4ccccc4nc32)cc1	none
Cc1cc(Nc2ccccc2)nc(-c2ccccc2O)n1	none
COC(=O)c1ccccc1NC(=O)c1sc(N)nc1C	none
Cc1ccc2c(c1)sc(-c1ccc(N(C)C)cc1)[n+]2C	CHO parental Ca 42, OX1R antag-2 40
COc1ccccc1N(CC(O)COc1ccccc1)S(=O)(=O)c1ccccc1 (centres undefined)	none
OCC1=C[C@@H](O)[C@@H]2C=CO[C@@H](O[C@@H]3O[C@H](CO)[C@@H](O)[C@H](O)[C@H]3O)[C@H]12	none
Cc1ccc(NC(=O)Nc2ccc3c(c2)N(C)C(=O)CS3)cc1C	TAAR1 antagonist 50
COc1cccc(CNC(=O)[C@@H]2CCCN2C(=O)[C@H]2CCCCN2S(=O)(=O)c2ccc(OC)c(C)c2)c1	none (no result: OX1R antag-1, CHO parental Ca, OX1R antag-2)
CCc1nnc(N2CCN(c3ncnc4c3oc3ccccc34)CC2)s1	none (no result: OX1R antag-1, CHO parental Ca, OX1R antag-2)
CCOC(=O)C1CCN(C(=O)c2c(C)oc3c2C(=O)c2ccccc2C3=O)CC1	OX1R antag-2 70.3
O=[N+]([O-])c1ccc(S(=O)(=O)CC(CN2CCOCC2)N2CCOCC2)cc1 (centres undefined)	OX1R antag-2 49
C[C@@H]1COc2cc(NCCCN3CCOCC3)ccc2S(=O)(=O)N1	none (no result: OX1R antag-1, CHO parental Ca, OX1R antag-2)
O=C(NC1CCCC1)[C@@H]1CCCN1C(=O)[C@@H](NS(=O)(=O)c1ccc(F)cc1F)c1ccccc1	none (no result: OX1R antag-1, CHO parental Ca, OX1R antag-2)
O=C(O)c1cnc(-c2ccccc2)nc1-c1ccccc1	OX1R antag-2 62
COc1ccc(C(C)=O)cc1Cn1c(C)c(C(=O)NCCC#N)sc1=O	none (no result: OX1R antag-1, CHO parental Ca, OX1R antag-2)
O=C1C2CCCCN2C(=O)N1CCN1CCN(c2ccc([N+](=O)[O-])cc2)CC1 (centres undefined)	none
O=C(NCc1ccco1)c1nc2nc(-c3cccs3)cc(C(F)(F)F)n2n1	OX1R antag-2 70
Cc1ccc(CCNC(=O)C2CCN(S(=O)(=O)c3ccc4c(c3)NC(=O)C(C)S4)CC2)cc1 (centres undefined)	TAAR1 antagonist 61
CN(c1ccccc1)c1ccc(/C=C/[N+](=O)[O-])cc1	OX1R antag-1 78.4, CHO parental Ca 62.9
COC(=O)C1=C(C)N(Cc2ccccc2C(F)(F)F)C(=NCc2ccccc2C(F)(F)F)NC1c1cccc(C(F)(F)F)c1 (centres undefined)	none (no result: OX1R antag-1, CHO parental Ca, OX1R antag-2)
O=C1/C(=C/c2ccccc2)Nc2ccccc21	OX1R antag-1 50, CHO parental Ca 36
CC(=O)Nc1ccc(C(=O)OCC(=O)NC(=O)NCc2ccccc2)cc1	none (no result: OX1R antag-1, CHO parental Ca, OX1R antag-2)
Oc1ccc(Cl)cc1Nc1nc(NCC2CCCO2)c2ccccc2n1 (centres undefined)	TAAR1 antagonist 57
COc1ccccc1OC(=O)CCN1c2ccccc2Sc2ccccc21	none
CCN1C(=O)[C@H]2[C@@H](c3ccc(C)cc3)N3C(=O)N(c4ccc(C)cc4)C(=O)[C@@]3(Cc3ccc(Cl)cc3)[C@H]2C1=O	none
COCCCNC(=O)/C(C#N)=C1\N=C(NC(=O)c2cccs2)c2ccccc21	OX1R antag-2 47.3
C(=N\Nc1nc(-c2ccccc2)cs1)/c1ccncc1	none
O=C(Nc1ncccn1)c1ccc(Cl)c([N+](=O)[O-])c1	OX1R antag-2 26
